# Most compounds without a hit are left out; they make up all but 7.1% or so of the library.
# bCat KO growth: primary screen for growth suppressors in beta-catenin knockout HCT116 cells (colon tumor, human); HCT116 beta-catenin knockout viability, CellTiter-Glo, 60 h; active compounds read low; viability, % at 10 µM; 140,000 compounds, 1.5% hits;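 active means viability at or under a set limit, the compound median less 4 SD, cut at about 6% in these data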;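 further: 0% = Hyamine 1622 control at 20 µM and 100% = untreated cell control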
# Cav3 T inh: Cav3.2 calcium influx blockers – cell-based, Fluo-4 calcium fluorescence, FDSS, MLSMR library, primary screen. Voltage-dependent T-type calcium channel subunit alpha-1H (Homo sapiens), O95180. Cav3.2-expressing cells; active compounds read low. B-score at 10 µM. 100,000 compounds, 4% hits;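 active means single-dose well whose peak fluorescence ratio is a statistical outlier from its plate by either plate-standardised score or position-corrected B-score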
# HCT116 PTEN-null: growth suppression of PTEN-null HCT116, primary screen, cell-based, CellTiter-Glo. AID 827, 2007. 140,000 compounds, 1.2% hits. viability, % at 10 µM. HCT116 PTEN-null viability, 60 h; active compounds read low;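 active means viability at or below a set limit, 4 SD under the median of all tested compounds, cut at about 3.7% in these data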;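 further: PTEN knockout HCT116 line with beta catenin targeted HCT116 as companion control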
# H69AR growth 86K: proliferation blockers of H69AR lung cancer cells, primary screen, cell-based, human, 86K library. H69AR lung tumor viability, ATP luminescence, 72 h; active compounds read low. viability, % at 10 µM. 85,000 compounds, 6% hits;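 active means viability at or below 40%; inactive means viability above 40%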;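 further: multidrug resistant small cell line overexpressing MRP-1 efflux transporter; 100% = mean luminescence of untreated control wells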
# Lung fibro prol: antiproliferative effect on LL 47 fibroblasts – human, LL 47 cells, CellTiter-Glo luminescence, primary screen. LL 47 human lung fibroblast viability, ATP luminescence; active compounds read low. viability, % at 10 µM. 85,000 compounds, 1.1% hits. AID 719, 2007;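 active means viability at or below 50% in the single dose screen; inactive means viability above 50%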;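 further: compound exposure lasted 72 h before the ATP readout; 100% = median luminescence of untreated cell-only wells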
#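 Test system: LL 47 human lung fibroblasts / Incubation: 72 h compound exposure at 37 °C after overnight plating / Technique: luminescent ATP detection, CellTiter-Glo / Compound dosing: 0.1% DMSO in all compound wells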
# HUVEC prolif 384: inhibitors of HUVEC proliferation, primary screen, cell-based, 384-well | 86,000 compounds, 1.1% hits | viability, % at 10 µM (by protocol) | AID 648, 2007 | CellTiter-Glo luminescence, 72 h; active compounds read low;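 active means viability at or below 30%; inactive means viability above 30%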;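 further: 100% = median luminescence of DMSO-only cell control wells on each plate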
# * = called active by the depositor; . = no result shown.
SMILES,bCat KO growth,Cav3 T inh,HCT116 PTEN-null,H69AR growth 86K,Lung fibro prol,HUVEC prolif 384
COc1ccccc1NC(=O)C1=C(C)NC(=O)NC1c1cc(C)cs1 (centres undefined),99,.,92,.,.,.
CO/N=C/NC(=O)c1c(OC)ccnc1Oc1cccc(C(F)(F)F)c1,95,2,84,.,.,.
CN(C)C(=O)C(CCN1CCC(O)(c2ccc(Cl)cc2)CC1)(c1ccccc1)c1ccccc1,16,-4.6*,15,.,.,.
O=C(c1ccco1)N1CCN(c2ncnc3scc(-c4ccc(F)cc4)c23)CC1,84,-2.5,76,24*,69,87
CC(C)C[C@H](NC(=O)c1[nH]cnc1C(=O)Nc1ccccc1)C(=O)OC(C)(C)C,.,1.6,.,.,.,.
N#CCSc1nnc(Cc2cccc3ccccc23)n1C1CCCCC1,90,-5.7*,84,71,98,128
Cc1c(C(=O)NCCc2ccc3c(c2)OCCO3)oc2ccccc12,95,-7*,88,.,.,.
COc1cc(/C=C/C(=O)c2ccc(C)cc2)ccc1OCC#N,5.6*,.,2.0*,.,.,.
COc1ccc2c(c1OC)C(=O)O[C@@H]2[C@H]1c2c(cc3c(c2OC)OCO3)CCN1C,96,0.27,80,30*,88,90
Cc1ccc(NC(=S)N2CCC(N(C)CC3CCCO3)CC2)c(C)c1 (centres undefined),88,0.38,91,99,99,100
Oc1ccccc1C1=Nc2nc3ccccc3n2C(c2ccccc2)C1 (centres undefined),82,-7.8*,62,79,98,103
c1ccc(Nc2nc(N3CCCCC3)nc(N3CCNCC3)n2)cc1,1.5*,0.073,1.4*,.,.,.
O=C(c1cccs1)N(C(=O)c1cccs1)c1ccc(Br)cn1,72,-0.37,77,27*,91,79
Cc1ccc(O)c(C2=NOC(O)(C(F)(F)F)C2)c1 (centres undefined),79,-1.1,94,93,103,94
COc1ccc(Cn2nnnc2C(C(C)C)N(Cc2ccco2)Cc2cccs2)cc1 (centres undefined),65,-3.9*,60,51,85,94
O=C(/C=C/c1ccc(N2CCCCC2)c([N+](=O)[O-])c1)c1ccc(S(=O)(=O)N2CCCC2)cc1,0.9*,.,0.7*,.,.,.
CC(=O)c1c(O)cc(O)cc1CC(=O)O,.,0.08,.,.,.,.
Cn1c(NCC(O)c2ccccc2)nc2c1c(=O)n(Cc1ccc(Cl)c(Cl)c1)c(=O)n2C (centres undefined),.,-3.1,.,13*,90,48
CCOc1cc(N2CCOCC2)c(OCC)cc1NC(=O)COc1ccc2ccc(=O)oc2c1,35,.,26,.,.,.
COc1cccc(Cn2c(-c3nonc3N)nc3ccccc32)c1,27,-0.18,28,24*,51,65
CCCC/C=C/C(NC(=O)c1ccc(C(=O)OC)cc1)c1ccccc1 (centres undefined),.,-0.63,.,.,.,.
Nc1nc(SCC(=O)NCCC(c2ccccc2)c2ccccc2)n[nH]1,93,0.026,101,92,109,94
COc1ccc(C2N(C(=O)CN3CCOCC3)CCN2S(=O)(=O)c2ccccc2)cc1 (centres undefined),81,1.6,93,22*,.,87
CCNc1nc(NC(C)(C)C)nc(N(C#N)CC)n1,97,0.98,101,33*,94,97
CCOc1ccc(S(=O)(=O)Nc2ccc(F)cc2)c(C)c1C,69,-4.7*,64,67,98,81
SMILES,bCat KO growth,Cav3 T inh,HCT116 PTEN-null,H69AR growth 86K,Lung fibro prol,HUVEC prolif 384
O=C(c1ccccc1)N1CCN(C(=S)NCc2ccc3c(c2)OCO3)CC1,90,.,97,.,.,.
CCCCn1nc(-c2ccccc2)c2nc3ccccc3nc21,76,-7.3*,73,81,96,113
COc1ccc(CCNC(=O)Cn2nnc(-c3ccccc3F)n2)cc1OC,80,1.1,92,101,97,101
CCc1nc(SCC(=O)Nc2ccc3c(c2)OCCO3)c2oc3ccccc3c2n1,50,.,58,0.9*,94,20*
COc1ccccc1NS(=O)(=O)c1cc(NC(=O)Nc2ccccc2)ccc1N1CCCCC1,64,.,46,.,.,.
COC(=O)c1ccccc1NC(=O)CN(CCc1ccccc1)S(C)(=O)=O,96,-0.84,87,89,106,98
Cc1ccc(NC(=O)CSc2nnc(C(F)(F)F)n2C)cc1[N+](=O)[O-],107,.,104,.,.,.

# Screening results deposited in PubChem BioAssay by several laboratories.
